Reference: ChEMBL document CHEMBL1649230, “Aryl rhodanines specifically inhibit staphylococcal and enterococcal biofilm formation” (Antimicrob Agents Chemother, 2009)

Legend:
[1] = tested on: Staphylococcus epidermidis; assay: Antimicrobial activity against Staphylococcus epidermidis 1457 on medical grade silicone disk assessed as inhibition of bacterial biofilm after 18 hrs by broth microdilution method; format: functional
[2] = Cytotoxicity against human HeLa cells after 3 days by MTT assay; format: cell-based
In short: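 HeLa cells were seeded at 4 × 10^3 per well with or without serial dilutions of compound in DMSO. Plates were incubated 3 days at 37°C in minimal essential medium with 10% calf serum, and viability was read by MTT. CC50 was the concentration that reduced MTT-to-formazan conversion by 50%.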

Staphylococcus aureus [3] = assay: Antimicrobial activity against hospital acquired methicillin-resistant Staphylococcus aureus isolate 47263 assessed as inhibition of bacterial biofilm after 18 hrs by broth microdilution method; format: functional
In short: (§1)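 Biofilm MBIC on tissue culture-treated polystyrene 96-well plates. Twofold dilutions, 0.2 to 100 μM final, with 2% DMSO final. Inoculum was an overnight culture diluted 1:100 (~5 × 10^6 cells/well) in 0.5× TSB plus 1% glucose, grown 18 h at 37°C. Wells washed, heat-fixed 60°C 60 min, stained with 0.06% crystal violet, OD600 read. MBIC is the lowest concentration giving ≥80% inhibition versus untreated; geometric mean of ≥3 experiments.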

[4] = tested on: Staphylococcus epidermidis; assay: Antimicrobial activity against Staphylococcus epidermidis 1457 assessed as inhibition of bacterial biofilm after 18 hrs by broth microdilution method; format: functional
In short: (§2)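 Static biofilm in tissue culture-treated polystyrene 96-well plates in 0.5× TSB with 1% glucose. Overnight culture diluted 1:100 gives about 5 × 10^6 cells/well. Compound 2-fold series, final 0.2–100 μM, 2% DMSO. Incubated 18 h at 37°C. Washed, heat-fixed 60°C for 60 min, stained with 0.06% crystal violet, read at OD600. MBIC is the lowest concentration giving ≥80% inhibition versus untreated. Geometric mean of ≥3 independent experiments.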

[5] = tested on: Staphylococcus epidermidis; assay: Antimicrobial activity against Staphylococcus epidermidis O-47 assessed as inhibition of bacterial biofilm after 18 hrs by broth microdilution method; format: functional; in short: as §2
Staphylococcus aureus [6] = assay: Antimicrobial activity against Staphylococcus aureus ATCC 35556 assessed as inhibition of bacterial biofilm formation after 18 hrs by broth microdilution method in presence of 10 ug/ml fibrinogen; format: functional
In short: (§3)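 Polystyrene 96-well wells precoated with 100 μl fibronectin or fibrinogen (0–20 μg protein/ml) for 24 h at 4°C. Wells then washed with sterile water. The standard MBIC biofilm assay followed: 0.5× TSB with 1% glucose, 2% DMSO, 18 h at 37°C, crystal violet read at OD600.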

[7] = tested on: Staphylococcus epidermidis; assay: Antimicrobial activity against coagulase-negative Staphylococcus epidermidis isolate WTBF-47 assessed as inhibition of bacterial biofilm after 18 hrs by broth microdilution method; format: functional; in short: as §2
Staphylococcus aureus [8] = assay: Antimicrobial activity against Staphylococcus aureus ATCC 35556 assessed as inhibition of bacterial biofilm formation after 18 hrs by broth microdilution method in presence of 20 ug/ml fibronectin; format: functional; in short: as §3
Pseudomonas aeruginosa = assay: Antimicrobial activity against Pseudomonas aeruginosa PAO1 assessed as inhibition of bacterial biofilm after 18 hrs by broth microdilution method; format: functional
In short: (§4)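 Polystyrene plates with breathable lids in 1× TSB (0.25% glucose), 37°C for 18 h. Biofilms form at the air-liquid interface. Stained with crystal violet, dye eluted with 30% acetic acid, OD read. Compound 2-fold series, final 0.2–100 μM in 2% DMSO. MBIC taken at ≥80% inhibition versus untreated. Geometric mean of ≥3 experiments.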

Staphylococcus aureus [9] = assay: Antimicrobial activity against hospital acquired methicillin-resistant Staphylococcus aureus isolate 58336 assessed as inhibition of bacterial biofilm after 18 hrs by broth microdilution method; format: functional; in short: as §1
Enterococcus faecalis [10] = assay: Antimicrobial activity against vancomycin-resistant Enterococcus faecalis isolate F317 assessed as inhibition of bacterial biofilm after 18 hrs by broth microdilution method; format: functional; in short: as §1
Staphylococcus aureus [11] = assay: Antimicrobial activity against community acquired methicillin-resistant Staphylococcus aureus isolate 24209 assessed as inhibition of bacterial biofilm after 18 hrs by broth microdilution method; format: functional; in short: as §1
Enterococcus gallinarum [12] = assay: Antimicrobial activity against vancomycin-resistant Enterococcus gallinarum isolate 2392 on medical grade silicone disk assessed as inhibition of bacterial biofilm after 18 hrs by broth microdilution method; format: functional
In short: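 Medical-grade silicone disks glued to 24-well plate bottoms. Compound added to a 1:100 overnight-culture inoculum (0.5× TSB, 1% glucose) at 2% DMSO final; ≥3 wells each, ~18 h at 37°C. Washed with water, heat-fixed 60°C 60 min, stained with 0.06% crystal violet, eluted with 30% acetic acid, OD600 read. Repeated ≥3 times.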

Enterococcus gallinarum [13] = assay: Antimicrobial activity against vancomycin-resistant Enterococcus gallinarum isolate 2392 assessed as inhibition of bacterial biofilm after 18 hrs by broth microdilution method; format: functional; in short: as §1
Staphylococcus aureus [14] = assay: Antimicrobial activity against community-acquired Staphylococcus aureus MW2 on medical grade silicone disk assessed as inhibition of bacterial biofilm after 18 hrs by broth microdilution method; format: functional
Staphylococcus aureus [15] = assay: Antimicrobial activity against community acquired methicillin-resistant Staphylococcus aureus isolate 38230 assessed as inhibition of bacterial biofilm after 18 hrs by broth microdilution method; format: functional; in short: as §1
Enterococcus faecium [16] = assay: Antimicrobial activity against vancomycin-resistant Enterococcus faecium isolate F1181 assessed as inhibition of bacterial biofilm after 18 hrs by broth microdilution method; format: functional; in short: as §1
Staphylococcus aureus [17] = assay: Antimicrobial activity against community acquired methicillin-resistant Staphylococcus aureus isolate 22733 assessed as inhibition of bacterial biofilm after 18 hrs by broth microdilution method; format: functional; in short: as §1
Escherichia coli = assay: Antimicrobial activity against Escherichia coli ATCC 25922 assessed as inhibition of bacterial biofilm after 18 hrs by broth microdilution method; format: functional; in short: as §4
Staphylococcus aureus [18] = assay: Antimicrobial activity against Staphylococcus aureus ATCC 35556 assessed as inhibition of bacterial biofilm formation after 18 hrs by broth microdilution method in presence of 10 ug/ml fibronectin; format: functional; in short: as §3
Staphylococcus aureus [19] = assay: Antimicrobial activity against community acquired community-acquired Staphylococcus aureus MW2 assessed as inhibition of bacterial biofilm after 18 hrs by broth microdilution method; format: functional; in short: as §1
Staphylococcus aureus [20] = assay: Antimicrobial activity against methicillin-susceptible Staphylococcus aureus on medical grade silicone disk assessed as inhibition of bacterial biofilm after 18 hrs by broth microdilution method; format: functional
In short: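 S. aureus ATCC 35556 biofilms were grown on autoclaved medical-grade silicone disks fixed in 24-well plates. The inoculum was a 1:100 dilution of an overnight culture in 0.5× TSB with 1% glucose, with compound at 0× to 8× MBIC and 2% DMSO final, in at least three wells. Plates were held about 18 h at 37°C, water-washed, heat-fixed at 60°C for 60 min, and stained with 0.06% CV. CV was eluted in 30% acetic acid and read at OD600, averaging three disks; runs were repeated ≥3 times.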

Staphylococcus aureus [21] = assay: Antimicrobial activity against Staphylococcus aureus ATCC 35556 assessed as inhibition of bacterial biofilm formation after 18 hrs by broth microdilution method in presence of 5 ug/ml fibrinogen; format: functional; in short: as §3
Enterococcus faecium [22] = assay: Antimicrobial activity against vancomycin-resistant Enterococcus faecium isolate 1401 assessed as inhibition of bacterial biofilm after 18 hrs by broth microdilution method; format: functional; in short: as §1
Staphylococcus aureus [23] = assay: Antimicrobial activity against community acquired methicillin-susceptible Staphylococcus aureus assessed as inhibition of bacterial biofilm after 18 hrs by broth microdilution method; format: functional; in short: as §2
Enterococcus faecalis [24] = assay: Antimicrobial activity against vancomycin-resistant Enterococcus faecalis ATCC 51575 assessed as inhibition of bacterial biofilm after 18 hrs by broth microdilution method; format: functional; in short: as §1

CCOc1cc(/C=C2\SC(=S)N(c3ccc(F)cc3)C2=O)ccc1O
MBIC90 [1]: 42 µM | CC50 at 72 h [2]: ≥ 100 µM | MBIC (Staphylococcus aureus [3]): 8.8 µM | MBIC [4]: 42 µM | MBIC [5]: 50 µM | MBIC (Staphylococcus aureus [6]): 3.125 µM | MBIC [7]: 29.7 µM | MBIC (Staphylococcus aureus [8]): 6.25 µM | MBIC (Pseudomonas aeruginosa): >=100 uM | MBIC (Staphylococcus aureus [9]): 10.5 µM | MBIC (Enterococcus faecalis [10]): 25 µM | MBIC (Staphylococcus aureus [11]): 100 µM | MBIC90 (Enterococcus gallinarum [12]): >=100 uM | MBIC (Enterococcus gallinarum [13]): 84.1 µM | MBIC90 (Staphylococcus aureus [14]): 79.4 µM | MBIC (Staphylococcus aureus [15]): 50 µM | MBIC (Enterococcus faecium [16]): >=100 uM | MBIC (Staphylococcus aureus [17]): 50 µM | MBIC (Escherichia coli): >=100 uM | MBIC (Staphylococcus aureus [18]): 6.25 µM | MBIC (Staphylococcus aureus [19]): 42 µM | MBIC90 (Staphylococcus aureus [20]): 79.4 µM | MBIC (Staphylococcus aureus [21]): 3.125 µM | MBIC (Enterococcus faecium [22]): 100 µM | MBIC (Staphylococcus aureus [23]): 14.9 µM

C=CCOc1cc(/C=C2\SC(=S)N(c3ccc(F)cc3)C2=O)ccc1O
MBIC90 [1]: 59.5 µM | CC50 at 72 h [2]: 76.4 µM | MBIC (Staphylococcus aureus [3]): 8.8 µM | MBIC [4]: 29.7 µM | MBIC [5]: 59.5 µM | MBIC (Staphylococcus aureus [6]): 3.125 µM | MBIC [7]: 29.7 µM | MBIC (Staphylococcus aureus [8]): 3.125 µM | MBIC (Pseudomonas aeruginosa): >=100 uM | MBIC (Enterococcus faecalis [24]): 35.4 µM | MBIC (Enterococcus faecalis [10]): 100 µM | MBIC (Staphylococcus aureus [11]): 100 µM | MBIC90 (Enterococcus gallinarum [12]): 100 µM | MBIC (Enterococcus gallinarum [13]): >=100 uM | MBIC90 (Staphylococcus aureus [14]): 100 µM | MBIC (Staphylococcus aureus [15]): 35.4 µM | MBIC (Enterococcus faecium [16]): >=100 uM | MBIC (Staphylococcus aureus [17]): 100 µM | MBIC (Escherichia coli): >=100 uM | MBIC (Staphylococcus aureus [18]): 3.125 µM | MBIC (Staphylococcus aureus [19]): 25 µM | MBIC90 (Staphylococcus aureus [20]): 100 µM | MBIC (Staphylococcus aureus [21]): 3.125 µM | MBIC (Enterococcus faecium [22]): 79.4 µM | MBIC (Staphylococcus aureus [23]): 10.5 µM
